{"data": "Results from different studies", "FAAH": "Fatty-acid amide hydrolase 1 (FAAH, Homo sapiens, UniProt O00519)", "CCKBR": "Gastrin/cholecystokinin type B receptor (CCKBR, Homo sapiens, UniProt P32239)", "MTNR1A": "Melatonin receptor type 1A (MTNR1A, Homo sapiens, UniProt P48039)", "MMP3": "Stromelysin-1 (MMP3, Homo sapiens, UniProt P08254)", "PTGS1": "Prostaglandin G/H synthase 1 (PTGS1, Homo sapiens, UniProt P23219)", "HTR2C": "5-hydroxytryptamine receptor 2C (HTR2C, Homo sapiens, UniProt P28335)", "BDKRB1": "B1 bradykinin receptor (BDKRB1, Homo sapiens, UniProt P46663)", "note": "Each line is one published result; the experiments were not run side by side."}
{"SMILES": "CN(C(=O)Oc1nsnc1N1CCCCC1)c1ccccc1[N+](=O)[O-]", "target": "FAAH", "effect on": "enzyme activity", "action": "inhibitor", "tested at": "10 µM", "notes": "cell membranes", "inhibition [%]": 46}
{"SMILES": "c1ccc(C(NCCNC(c2ccccc2)c2ccccc2)c2ccccc2)cc1", "target": "CCKBR", "effect on": "cell-free assay", "tested at": "10 µM", "inhibition [%]": 33}
{"SMILES": "C#Cc1n[nH]c2c(-c3cn(C(C)c4ccccn4)c(=O)[nH]c3=O)cc(F)cc12 (stereo not shown)", "target": "Tyrosine-protein kinase receptor TYRO3 (TYRO3, Homo sapiens, UniProt Q06418)", "effect on": "enzyme activity", "action": "inhibitor", "tested at": "1 µM", "inhibition [%]": 79}
{"SMILES": "CC(C)Cn1cnc2c(N)nc3ccccc3c21", "target": "MTNR1A", "effect on": "ligand displacement", "technique": "radioligand", "tested at": "10 µM", "inhibition [%]": 32}
{"SMILES": "O=C(Nc1cccnn1)N1CCN([C@@H]2CCOc3cc(C(F)(F)F)ccc32)CC1", "target": "MTNR1A", "effect on": "ligand displacement", "tested at": "20 µM", "inhibition [%]": 16}
{"SMILES": "CN(C(=O)Oc1nsnc1N1CCCCC1)C1CCCCC1", "target": "FAAH", "effect on": "enzyme activity", "action": "inhibitor", "tested at": "10 µM", "notes": "cell membranes", "inhibition [%]": 16}
{"SMILES": "C#Cc1n[nH]c2c(-c3cn([C@@H](C)c4ccccc4)c(=O)[nH]c3=O)cc(F)cc12", "target": "Rho-associated protein kinase 1 (ROCK1, Homo sapiens, UniProt Q13464)", "effect on": "enzyme activity", "action": "inhibitor", "tested at": "0.1 µM", "inhibition [%]": 3.5}
{"SMILES": "Cn1cc(-c2cccc(N3CCc4c(sc5c4CC(C)(C)C5)C3=O)c2CO)cc(Nc2ccncn2)c1=O", "target": "Aurora kinase A (AURKA, Homo sapiens, UniProt O14965)", "effect on": "enzyme activity", "action": "inhibitor", "tested at": "1 µM", "inhibition [%]": 3}
{"SMILES": "CCOC(=O)c1ccc(OC(=O)CCCCCNC(=N)N)cc1", "target": "MMP3", "effect on": "enzyme activity", "action": "inhibitor", "tested at": "10 µM", "inhibition [%]": 18}
{"SMILES": "COc1cc(Nc2ncc(F)c(Nc3ccc4c(n3)NC(=O)C(C)(C)O4)n2)cc(OC)c1OC", "target": "Serine/threonine-protein kinase SIK3 (SIK3, Homo sapiens, UniProt Q9Y2K2)", "effect on": "binding", "technique": "competition with immobilised ligand", "tested at": "10 µM", "inhibition [%]": 35}
{"SMILES": "Cc1ncc(C)n2nc(/C=C/c3nc(N4CCCC4)cc(N4CCOCC4)n3)nc12", "target": "PTGS1", "effect on": "enzyme activity", "action": "inhibitor", "tested at": "10 µM", "inhibition [%]": 10}
{"SMILES": "COc1ccc(S(=O)(=O)N(CC(=O)NO)CC(C)C)cc1", "target": "MMP3", "effect on": "enzyme activity", "action": "inhibitor", "tested at": "10 nM", "inhibition [%]": 20}
{"SMILES": "Cn1cc(-c2cc(F)cc(N3CCn4c(cc5c4CCCC5)C3=O)c2CO)cc(Nc2ccc(N3CCN(C4COC4)CC3)cn2)c1=O", "target": "Mitogen-activated protein kinase kinase kinase 8 (MAP3K8, Homo sapiens, UniProt P41279)", "effect on": "enzyme activity", "action": "inhibitor", "tested at": "0.1 µM", "inhibition [%]": 17}
{"SMILES": "COCCN(CCOC)C(=O)[C@@]12C[C@@H]1[C@@H](n1cnc3c(N)nc(Cl)nc31)[C@H](O)[C@@H]2O", "target": "HTR2C", "effect on": "ligand displacement", "technique": "radioligand", "tested at": "10 µM", "inhibition [%]": 12}
{"SMILES": "CCC(C)c1ccccc1OCC(=O)N1CCC(C(=O)Nc2ccc3c(c2)OCO3)CC1 (stereo not shown)", "target": "Trypanothione synthetase (Trypanosoma cruzi, UniProt Q9GT49)", "effect on": "enzyme activity", "action": "inhibitor", "technique": "absorbance", "tested at": "25 µM", "inhibition [%]": 5.5}
{"SMILES": "CCN(C(=O)Oc1nsnc1N1CCCCC1)c1ccccc1", "target": "FAAH", "effect on": "enzyme activity", "action": "inhibitor", "tested at": "10 µM", "notes": "cell membranes", "inhibition [%]": 24}
{"SMILES": "OC(c1ccc(F)cc1)C(F)(F)CCN1CCC(O)(c2ccc(Cl)cc2)CC1 (racemic)", "target": "Sigma intracellular receptor 2 (Tmem97, Rattus norvegicus, UniProt Q5U3Y7)", "effect on": "ligand displacement", "technique": "radioligand", "tested at": "10 µM", "inhibition [%]": "> 50"}
{"SMILES": "COCc1c(-c2cc3cc(C)cc(OC)c3s2)c2c(N)ncnn2c1CN1CCNC(=O)C1", "target": "BDKRB1", "effect on": "ligand displacement", "technique": "radioligand", "tested at": "10 µM", "inhibition [%]": 5}
{"SMILES": "COc1ccc(S(=O)(=O)N2CCCCC2)cc1C", "target": "BDKRB1", "effect on": "ligand displacement", "technique": "radioligand", "tested at": "10 µM", "inhibition [%]": "< 30"}
{"SMILES": "C[C@H](C(=O)N[C@H]1COc2ccccc2[C@@H]1S(C)(=O)=O)c1ccc(F)cc1", "target": "PTGS1", "effect on": "enzyme activity", "action": "inhibitor", "tested at": "10 µM", "inhibition [%]": -24}
{"SMILES": "CCN(CC)CCCC[C@H](NC(=O)[C@H](CC(C)C)NC(=O)[C@H](C)NC(=O)[C@H](Cc1ccccc1)NC(=O)c1ccc(C(C)(C)C)cc1)C(=O)N[C@@H](CO)C(=O)OC", "target": "MTNR1A", "effect on": "ligand displacement", "technique": "radioligand", "tested at": "10 µM", "inhibition [%]": 8}
{"SMILES": "Cc1cc(C)c(N(C)C(=O)Oc2nsnc2N2CCCCC2)c(C)c1", "target": "FAAH", "effect on": "enzyme activity", "action": "inhibitor", "tested at": "10 µM", "notes": "cell membranes", "inhibition [%]": 7}
{"SMILES": "N=C(N)c1ccc2cc(OC(=O)c3ccc(N=C(N)N)cc3)ccc2c1", "target": "Ubiquitin carboxyl-terminal hydrolase 10 (USP10, Homo sapiens, UniProt Q14694)", "effect on": "enzyme activity", "action": "inhibitor", "tested at": "10 µM", "inhibition [%]": 0}
{"SMILES": "CN(C(=O)Oc1nsnc1N1CCCCC1)c1ccc(Cl)cc1", "target": "FAAH", "effect on": "enzyme activity", "action": "inhibitor", "tested at": "10 µM", "notes": "cell membranes", "inhibition [%]": 16}
{"SMILES": "CC(C)N1CCC[C@H]1CNC(=O)c1cn(C2CCCC2)c(=O)c2c1c1ccccc1n2C", "target": "MTNR1A", "effect on": "ligand displacement", "technique": "radioligand", "tested at": "10 µM", "inhibition [%]": 37}
{"SMILES": "CN(C(=O)Oc1nsnc1N1CCCCC1)C1CCCCCCC1", "target": "FAAH", "effect on": "enzyme activity", "action": "inhibitor", "tested at": "10 µM", "notes": "cell membranes", "inhibition [%]": 13}
{"SMILES": "CN(C)C(=O)COC(=O)Cc1ccc(OC(=O)c2ccc(NC(=N)N)cc2)cc1", "target": "MMP3", "effect on": "enzyme activity", "action": "inhibitor", "tested at": "10 µM", "inhibition [%]": 27}
{"SMILES": "CN(C(=O)Oc1nsnc1N1CCCCC1)c1cccc(F)c1", "target": "FAAH", "effect on": "enzyme activity", "action": "inhibitor", "tested at": "10 µM", "notes": "cell membranes", "inhibition [%]": 48}
{"SMILES": "COc1cc2c3c(c1OC)-c1cc4c(cc1CC3N(C)CC2)OCO4 (racemic)", "target": "HTR2C", "effect on": "ligand displacement", "technique": "radioligand", "tested at": "10 µM", "inhibition [%]": 103}
{"SMILES": "COc1ccccc1N(C)C(=O)Oc1nsnc1N1CCCCC1", "target": "FAAH", "effect on": "enzyme activity", "action": "inhibitor", "tested at": "10 µM", "notes": "cell membranes", "inhibition [%]": 18}
{"SMILES": "CN(CCN1CCC(OC(=O)Nc2ccccc2-c2ccccc2)CC1)C(=O)c1ccc(CN2CCC(C(N)=O)CC2)cc1", "target": "CCKBR", "effect on": "ligand displacement", "technique": "radioligand", "tested at": "1 µM", "inhibition [%]": -9}
